The record followed here is ChEMBL document CHEMBL5136969, “A niclosamide-tobramycin hybrid adjuvant potentiates cefiderocol against P. aeruginosa” (2021).

The source made the active and inactive calls.

Assay [1] has as its system Pseudomonas aeruginosa. As to the kind of experiment: Potentiation of rifampicin-induced antibiotic activity against Pseudomonas aeruginosa PAO1 assessed as MIC fold reduction at 8 ug/ml after 18 hrs by microbroth dilution method. It counts as functional. As to conditions: dose 8 µg/ml. Background: Broth dilution looks for growth in wells or tubes with falling amounts of substance.

For the next assay, the system named is Staphylococcus aureus. As to the kind of experiment: Antibacterial activity against Staphylococcus aureus ATCC 29213 assessed as reduction in bacterial growth after 18 hrs by microbroth dilution method. It counts as functional. The procedure, abridged:
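CLSI broth microdilution. Overnight cultures were adjusted in saline to 0.5 McFarland, diluted 1:50 in Mueller-Hinton broth (MHB), and inoculated at about 5 × 10^5 CFU/mL. Agents were 2-fold serially diluted in MHB, mixed 1:1 with inoculum, and held at 37 °C for 18 h. MIC was the lowest concentration with no visible turbidity, confirmed at 590 nm.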

In assay [2] the test system is Escherichia coli. As to the kind of experiment: Potentiation of cefiderocol-induced antibiotic activity against Escherichia coli ATCC 25922 assessed as MIC fold reduction at 8 ug/ml after 18 hrs by microbroth dilution method. It counts as functional. The note with it: dose 8 µg/ml. The procedure, abridged: (§1)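 Initial screen in MHB using a fixed 8 μg mL−1 of adjuvant combined with each antibiotic under 2-fold dilution. Broth microdilution used about 5 × 10^5 CFU/mL at 37 °C for 18 h, with visible turbidity read and confirmed at 590 nm. Fold-potentiation = antibiotic MIC alone ÷ antibiotic MIC with adjuvant.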

In assay [3] the test system is Pseudomonas aeruginosa. Briefly: Potentiation of trimethoprim-induced antibiotic activity against Pseudomonas aeruginosa PAO1 assessed as MIC fold reduction at 8 ug/ml after 18 hrs by microbroth dilution method. The format is functional. As to conditions: dose 8 µg/ml.
In assay [4] the test system is Escherichia coli. As to the kind of experiment: Potentiation of colistin-induced antibiotic activity against Escherichia coli ATCC 25922 assessed as MIC fold reduction at 8 ug/ml after 18 hrs by microbroth dilution method. As to conditions: dose 8 µg/ml. It counts as functional. The essentials: (§2)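 Adjuvant held at a fixed 8 μg/mL while the antibiotic was 2-fold serially diluted in Mueller-Hinton broth (MHB), per CLSI microbroth dilution. Overnight cultures were adjusted in saline to 0.5 McFarland, then diluted 1:50 in MHB to about 5 × 10^5 CFU/mL final, and incubated 18 h at 37 °C. MIC was the lowest concentration with no visible turbidity, confirmed at 590 nm. Fold potentiation = MIC alone / MIC with adjuvant.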

The subject of assay [5] is Pseudomonas aeruginosa. Briefly: Antibacterial activity against MDR clinical isolate Pseudomonas aeruginosa PA109084 assessed as reduction in bacterial growth after 18 hrs in presence of cefiderocol by microbroth dilution method. The format is functional. The essentials:
(§3)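 Checkerboard in MHB. Cefiderocol was 2-fold serially diluted along one axis and the adjuvant along the other. Inoculum was prepared from 0.5 McFarland saline suspensions diluted 1:50 in MHB, giving about 5 × 10^5 CFU/mL final. Plates ran 18 h at 37 °C, with turbidity confirmed at 590 nm. FIC = combination MIC ÷ MIC alone for each agent, and FIC index = sum of both. Interpretation: ≤0.5 synergy, >0.5–4 additive, >4 antagonism.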

Assay [6] deals with Pseudomonas aeruginosa. As to the kind of experiment: Potentiation of ceftazidime-induced antibiotic activity against Pseudomonas aeruginosa PAO1 assessed as MIC fold reduction at 8 ug/ml after 18 hrs by microbroth dilution method. The format is functional. As to conditions: dose 8 µg/ml. The procedure, abridged:
as §2

Assay [7] deals with Acinetobacter baumannii. Briefly: Potentiation of linezolid-induced antibiotic activity against Acinetobacter baumannii ATCC 17978 assessed as MIC fold reduction at 8 ug/ml after 18 hrs by microbroth dilution method. The format is functional. As to conditions: dose 8 µg/ml. The essentials: as §2
Assay [8] relates to Escherichia coli. As to the kind of experiment: Potentiation of piperacilin-induced antibiotic activity against Escherichia coli ATCC 25922 assessed as MIC fold reduction at 8 ug/ml after 18 hrs by microbroth dilution method. It counts as functional. As to conditions: dose 8 µg/ml.
Assay [9] relates to Escherichia coli. As to the kind of experiment: Potentiation of moxifloxacin-induced antibiotic activity against Escherichia coli ATCC 25922 assessed as MIC fold reduction at 8 ug/ml after 18 hrs by microbroth dilution method. The format is functional. As to conditions: dose 8 µg/ml. The essentials: as §2
In another assay the test system is Enterobacter cloacae. Briefly: Antibacterial activity against Enterobacter cloacae 118564 assessed as potentiation of cefiderocol antibacterial activity by measuring FIC after 18 hrs by microbroth dilution method. It counts as functional. The procedure, abridged: (§4)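 Checkerboard in Mueller-Hinton broth: cefiderocol 2-fold diluted on one axis, adjuvant 2-fold on the other. Overnight cultures were adjusted to 0.5 McFarland in saline, diluted 1:50 in MHB, and inoculated at about 5 × 10^5 CFU/mL. Incubation was 18 h at 37 °C. Turbidity was read visually and confirmed at 590 nm. FIC index = FIC of antibiotic + FIC of adjuvant; ≤0.5 synergy, >4 antagonism.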

Assay [10] relates to Pseudomonas aeruginosa. Briefly: Potentiation of cefiderocol-induced antibiotic activity against Pseudomonas aeruginosa PAO1 assessed as MIC fold reduction at 8 ug/ml after 18 hrs by microbroth dilution method. The note with it: dose 8 µg/ml. The format is functional. The essentials:
as §1

The test system of assay [11] is Pseudomonas aeruginosa. Briefly: Antibacterial activity against MDR clinical isolate Pseudomonas aeruginosa PA262 assessed as potentiation of cefiderocol antibacterial activity by measuring FIC index after 18 hrs by microbroth dilution method. It counts as functional. The procedure, abridged:
as §3

For assay [12], the system named is Acinetobacter baumannii. As to the kind of experiment: Potentiation of vancomycin-induced antibiotic activity against Acinetobacter baumannii ATCC 17978 assessed as MIC fold reduction at 8 ug/ml after 18 hrs by microbroth dilution method. It counts as functional. As to conditions: dose 8 µg/ml.
Assay [13] concerns Pseudomonas aeruginosa. Briefly: Antibacterial activity against MDR clinical isolate Pseudomonas aeruginosa PA109084 assessed as potentiation of cefiderocol antibacterial activity by measuring FIC index after 18 hrs by microbroth dilution method. The format is functional. The essentials:
as §3

In assay [14] the test system is Acinetobacter baumannii. Briefly: Antibacterial activity against Acinetobacter baumannii AB92247 assessed as reduction in bacterial growth after 18 hrs in presence of cefiderocol by microbroth dilution method. It counts as functional. The essentials: as §4
Assay [15] deals with Pseudomonas aeruginosa. Briefly: Antibacterial activity against colistin-resistant clinical isolate Pseudomonas aeruginosa PA101243 assessed as reduction in bacterial growth after 18 hrs in presence of cefiderocol by microbroth dilution method. The format is functional. The procedure, abridged: (§5)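 Checkerboard in MHB (iron-replete, not iron-depleted CAMHB). Cefiderocol was 2-fold serially diluted along one axis and the adjuvant along the other. Inoculum was 0.5 McFarland diluted 1:50, about 5 × 10^5 CFU/mL final. Incubation was 18 h at 37 °C, with turbidity read visually and confirmed at 590 nm. FIC was the MIC in combination over the MIC alone for each agent, and the FIC index was their sum. Cut-offs were ≤0.5 synergy, >0.5–4 additive, >4 antagonism.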

The subject of assay [16] is Pseudomonas aeruginosa. Briefly: Antibacterial activity against MDR clinical isolate Pseudomonas aeruginosa PA86052 assessed as reduction in bacterial growth after 18 hrs in presence of cefiderocol by microbroth dilution method. The format is functional. The essentials: as §3
For assay [17], the system named is Acinetobacter baumannii. Briefly: Potentiation of piperacilin-induced antibiotic activity against Acinetobacter baumannii ATCC 17978 assessed as MIC fold reduction at 8 ug/ml after 18 hrs by microbroth dilution method. As to conditions: dose 8 µg/ml. The format is functional.
Assay [18] deals with Pseudomonas aeruginosa. As to the kind of experiment: Potentiation of sulfamethoxazole-induced antibiotic activity against Pseudomonas aeruginosa PAO1 assessed as MIC fold reduction at 8 ug/ml after 18 hrs by microbroth dilution method. The format is functional. As to conditions: dose 8 µg/ml.
Assay [19] relates to Pseudomonas aeruginosa. Briefly: Potentiation of cefiderocol-induced antibiotic activity against MDR clinical isolate Pseudomonas aeruginosa PA264 assessed as MIC fold reduction at 8 ug/ml after 18 hrs by microbroth dilution method. The format is functional, organism-based. The note with it: dose 8.0 µg/ml. The essentials: as §1
The subject of assay [20] is Pseudomonas aeruginosa. Briefly: Potentiation of cefotaxime-induced antibiotic activity against […] Pseudomonas aeruginosa PAO1 assessed as MIC fold reduction at 8 ug/ml after 18 hrs by microbroth dilution method. The format is functional, organism-based. As to conditions: dose 8.0 µg/ml. The essentials: as §2
For assay [21], the system named is Pseudomonas aeruginosa. Briefly: Antibacterial activity against MDR clinical isolate Pseudomonas aeruginosa PA264 assessed as potentiation of cefiderocol antibacterial activity by measuring FIC index after 18 hrs by microbroth dilution method. It counts as functional. The procedure, abridged: as §5
Assay [22] deals with Escherichia coli. As to the kind of experiment: Antibacterial activity against Escherichia coli ATCC 25922 assessed as reduction in bacterial growth after 18 hrs in presence of cefiderocol by microbroth dilution method. It counts as functional. The procedure, abridged:
as §4

In the case of `NC[C@H]1O[C@H](O[C@H]2[C@H](OCCCCc3cn(-c4ccc(NC(=O)c5cc(Cl)ccc5O)cc4)nn3)[C@@H](O[C@H]3O[C@H](CO)[C@@H](O)[C@H](N)[C@H]3O)[C@H](N)C[C@@H]2N)[C@H](N)C[C@@H]1O`, the “fold change (FC)” value in the assay with Pseudomonas aeruginosa [1], with Escherichia coli [2], in the assay with Pseudomonas aeruginosa [3], in the assay on Escherichia coli [4], in the assay with Pseudomonas aeruginosa [6] and with Acinetobacter baumannii [7] was 4 in each case. Besides, the “fold change (FC)” value in the assay with Escherichia coli [8], with Escherichia coli [9], with Pseudomonas aeruginosa [10], in the assay on Acinetobacter baumannii [12], in the assay on Acinetobacter baumannii [17] and in the assay on Pseudomonas aeruginosa [18] was 4 each time. Moreover, the MIC with Staphylococcus aureus is above 128 µg/mL; in the assay with Pseudomonas aeruginosa [5], 0.5 µg/mL; in the assay with Acinetobacter baumannii [14], 8 µg/mL; in the assay with Pseudomonas aeruginosa [15], 2 µg/mL; with Pseudomonas aeruginosa [16], 0.25 µg/mL; with Escherichia coli [22], 0.25 µg/mL. The FIC in the assay with Enterobacter cloacae stood at 1; in the assay on Pseudomonas aeruginosa [11], 0.25; with Pseudomonas aeruginosa [13], 0.004; in the assay on Pseudomonas aeruginosa [21], 0.125. Further, the outcome in the assay on Pseudomonas aeruginosa [19] and with Pseudomonas aeruginosa [20] was Active.

Usually MIC stands for the smallest concentration in the dilution series that meets the test's criterion for growth inhibition.
